Measured values as given in ChEMBL document CHEMBL4257467, “Synthesis and pharmaceutical characterization of site specific mycophenolic acid-modified Xenopus glucagon-like peptide-1 analogs” (Medchemcomm, 2018).
*1 amine or outer side, *2 acyl side, *3 side chain or, on linkers, in order; H or OH if unused. Where a SMILES comes first, the peptide text is derived from it. Side-chain parts run from the residue outwards. The star is where a group is joined. Mycophenolyl = COc1c(C)c2c(c(O)c1C/C=C(\C)CCC(=O)*)C(=O)OC2; γGlu = O=C(O)[C@H](CCC(=O)[*:2])N[*:1]; 12Ado = NCCCCCCCCCCCC(=O)O; Ahx = NCCCCCC(=O)O

Molecular target: Glucagon-like peptide 1 receptor (Homo sapiens, UniProt P43220)
Test: Agonist activity at human GLP1 receptor expressed in HEK293 cells assessed as increase in cAMP level after 30 mins by HTRF method
Format: functional, cell-based
Procedure, shortened: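 HEK293 cells stably expressing human GLP-1 receptor, thawed, suspended in DMEM with 20 mM HEPES, 2 mM L-Glu, 0.5% FBS, 1% pen-strep. Compounds dissolved in DMSO, diluted in assay buffer to 1 × 10−13–1 × 10−6 M final, 30 min at 37 °C in 5% CO2. cAMP read by HTRF. EC50 as means ± SD of three individual experiments, n = 3.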

Sequence of Glucagon-like peptide 1 receptor (P43220 whole entry): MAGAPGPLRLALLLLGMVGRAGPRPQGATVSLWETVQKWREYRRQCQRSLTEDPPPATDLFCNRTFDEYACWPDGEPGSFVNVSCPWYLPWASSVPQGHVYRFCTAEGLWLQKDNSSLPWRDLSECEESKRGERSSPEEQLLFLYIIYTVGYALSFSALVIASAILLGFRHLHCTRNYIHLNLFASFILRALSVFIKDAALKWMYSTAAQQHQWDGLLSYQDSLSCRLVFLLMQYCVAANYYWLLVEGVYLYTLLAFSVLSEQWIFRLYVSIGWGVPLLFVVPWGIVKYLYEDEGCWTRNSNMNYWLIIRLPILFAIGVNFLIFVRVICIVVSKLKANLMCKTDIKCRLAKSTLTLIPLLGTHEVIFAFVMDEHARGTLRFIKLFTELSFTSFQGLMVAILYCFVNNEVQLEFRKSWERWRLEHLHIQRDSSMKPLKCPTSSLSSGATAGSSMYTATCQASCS

Molecule | EC50
CC[C@H](C)[C@H](NC(=O)[C@H](CC(C)C)NC(=O)[C@H](Cc1c[nH]c2ccccc12)NC(=O)[C@H](CCC(=O)O)NC(=O)[C@@H](NC(=O)[C@H](Cc1ccccc1)NC(=O)[C@H](CCC(=O)O)NC(=O)[C@H](CCCCNC(=O)CC[C@H](NC(=O)CCCCCCCCCCCNC(=O)CC/C(C)=C/Cc1c(O)c2c(c(C)c1OC)COC2=O)C(=O)O)NC(=O)[C@H](C)NC(=O)[C@H](C)NC(=O)[C@H](CCC(=O)O)NC(=O)[C@H](CCC(=O)O)NC(=O)[C@H](CCC(=O)O)NC(=O)[C@H](CC(C)C)NC(=O)[C@H](Cc1ccc(O)cc1)NC(=O)[C@H](CCC(=O)O)NC(=O)[C@@H](NC(=O)[C@@H](NC(=O)[C@H](CC(=O)O)NC(=O)[C@H](CC(N)=O)NC(=O)[C@@H](NC(=O)[C@H](Cc1ccc(O)cc1)NC(=O)[C@@H](NC(=O)CNC(=O)[C@H](CCC(=O)O)NC(=O)CNC(=O)[C@@H](N)Cc1cnc[nH]1)[C@@H](C)O)[C@@H](C)O)C(C)C)[C@@H](C)O)[C@@H](C)CC)C(=O)N[C@@H](CCCCN)C(=O)NCC(=O)N[C@@H](CCCCN)C(=O)O (H-HGEGTYTNDVTEYLEEEAAK([γGlu-12Ado-Mycophenolyl])EFIEWLIKGK-OH) | 0.0073 µM
CC[C@H](C)[C@H](NC(=O)[C@H](CC(C)C)NC(=O)[C@H](Cc1c[nH]c2ccccc12)NC(=O)[C@H](CCC(=O)O)NC(=O)[C@@H](NC(=O)[C@H](Cc1ccccc1)NC(=O)[C@H](CCC(=O)O)NC(=O)[C@H](CCCCNC(=O)CC[C@H](NC(=O)CCCCCNC(=O)CC/C(C)=C/Cc1c(O)c2c(c(C)c1OC)COC2=O)C(=O)O)NC(=O)[C@H](C)NC(=O)[C@H](C)NC(=O)[C@H](CCC(=O)O)NC(=O)[C@H](CCC(=O)O)NC(=O)[C@H](CCC(=O)O)NC(=O)[C@H](CC(C)C)NC(=O)[C@H](Cc1ccc(O)cc1)NC(=O)[C@H](CCC(=O)O)NC(=O)[C@@H](NC(=O)[C@@H](NC(=O)[C@H](CC(=O)O)NC(=O)[C@H](CC(N)=O)NC(=O)[C@@H](NC(=O)[C@H](Cc1ccc(O)cc1)NC(=O)[C@@H](NC(=O)CNC(=O)[C@H](CCC(=O)O)NC(=O)CNC(=O)[C@@H](N)Cc1cnc[nH]1)[C@@H](C)O)[C@@H](C)O)C(C)C)[C@@H](C)O)[C@@H](C)CC)C(=O)N[C@@H](CCCCN)C(=O)NCC(=O)N[C@@H](CCCCN)C(=O)O (H-HGEGTYTNDVTEYLEEEAAK([γGlu-Ahx-Mycophenolyl])EFIEWLIKGK-OH) | 0.0069 µM
CC[C@H](C)[C@H](NC(=O)[C@H](CC(C)C)NC(=O)[C@H](Cc1c[nH]c2ccccc12)NC(=O)[C@H](CCC(=O)O)NC(=O)[C@@H](NC(=O)[C@H](Cc1ccccc1)NC(=O)[C@H](CCC(=O)O)NC(=O)[C@H](CCCCN)NC(=O)[C@H](C)NC(=O)[C@H](C)NC(=O)[C@H](CCC(=O)O)NC(=O)[C@H](CCC(=O)O)NC(=O)[C@H](CCC(=O)O)NC(=O)[C@H](CC(C)C)NC(=O)[C@H](Cc1ccc(O)cc1)NC(=O)[C@H](CCC(=O)O)NC(=O)[C@@H](NC(=O)[C@@H](NC(=O)[C@H](CC(=O)O)NC(=O)[C@H](CC(N)=O)NC(=O)[C@@H](NC(=O)[C@H](Cc1ccc(O)cc1)NC(=O)[C@@H](NC(=O)CNC(=O)[C@H](CCC(=O)O)NC(=O)CNC(=O)[C@@H](N)Cc1cnc[nH]1)[C@@H](C)O)[C@@H](C)O)C(C)C)[C@@H](C)O)[C@@H](C)CC)C(=O)N[C@@H](CCCCNC(=O)CC[C@H](NC(=O)CCCCCCCCCCCNC(=O)CC/C(C)=C/Cc1c(O)c2c(c(C)c1OC)COC2=O)C(=O)O)C(=O)NCC(=O)N[C@@H](CCCCN)C(=O)O (H-HGEGTYTNDVTEYLEEEAAKEFIEWLIK([γGlu-12Ado-Mycophenolyl])GK-OH) | 0.0163 µM
CC[C@H](C)[C@H](NC(=O)[C@H](CC(C)C)NC(=O)[C@H](Cc1c[nH]c2ccccc12)NC(=O)[C@H](CCC(=O)O)NC(=O)[C@@H](NC(=O)[C@H](Cc1ccccc1)NC(=O)[C@H](CCC(=O)O)NC(=O)[C@H](CCCCN)NC(=O)[C@H](C)NC(=O)[C@H](C)NC(=O)[C@H](CCC(=O)O)NC(=O)[C@H](CCC(=O)O)NC(=O)[C@H](CCC(=O)O)NC(=O)[C@H](CC(C)C)NC(=O)[C@H](Cc1ccc(O)cc1)NC(=O)[C@H](CCC(=O)O)NC(=O)[C@@H](NC(=O)[C@@H](NC(=O)[C@H](CC(=O)O)NC(=O)[C@H](CC(N)=O)NC(=O)[C@@H](NC(=O)[C@H](Cc1ccc(O)cc1)NC(=O)[C@@H](NC(=O)CNC(=O)[C@H](CCC(=O)O)NC(=O)CNC(=O)[C@@H](N)Cc1cnc[nH]1)[C@@H](C)O)[C@@H](C)O)C(C)C)[C@@H](C)O)[C@@H](C)CC)C(=O)N[C@@H](CCCCNC(=O)CC[C@H](NC(=O)CCCCCNC(=O)CC/C(C)=C/Cc1c(O)c2c(c(C)c1OC)COC2=O)C(=O)O)C(=O)NCC(=O)N[C@@H](CCCCN)C(=O)O (H-HGEGTYTNDVTEYLEEEAAKEFIEWLIK([γGlu-Ahx-Mycophenolyl])GK-OH) | 0.0118 µM
CC[C@H](C)[C@H](NC(=O)[C@H](CC(C)C)NC(=O)[C@H](Cc1c[nH]c2ccccc12)NC(=O)[C@H](CCC(=O)O)NC(=O)[C@@H](NC(=O)[C@H](Cc1ccccc1)NC(=O)[C@H](CCC(=O)O)NC(=O)[C@H](CCCCN)NC(=O)[C@H](C)NC(=O)[C@H](C)NC(=O)[C@H](CCC(=O)O)NC(=O)[C@H](CCC(=O)O)NC(=O)[C@H](CCC(=O)O)NC(=O)[C@H](CC(C)C)NC(=O)[C@H](Cc1ccc(O)cc1)NC(=O)[C@H](CCC(=O)O)NC(=O)[C@@H](NC(=O)[C@@H](NC(=O)[C@H](CC(=O)O)NC(=O)[C@H](CC(N)=O)NC(=O)[C@@H](NC(=O)[C@H](Cc1ccc(O)cc1)NC(=O)[C@@H](NC(=O)CNC(=O)[C@H](CCC(=O)O)NC(=O)CNC(=O)[C@@H](N)Cc1cnc[nH]1)[C@@H](C)O)[C@@H](C)O)C(C)C)[C@@H](C)O)[C@@H](C)CC)C(=O)N[C@@H](CCCCN)C(=O)NCC(=O)N[C@@H](CCCCNC(=O)CC[C@H](NC(=O)CCCCCCCCCCCNC(=O)CC/C(C)=C/Cc1c(O)c2c(c(C)c1OC)COC2=O)C(=O)O)C(=O)O (H-HGEGTYTNDVTEYLEEEAAKEFIEWLIKGK([γGlu-12Ado-Mycophenolyl])-OH) | 0.0235 µM
CC[C@H](C)[C@H](NC(=O)[C@H](CC(C)C)NC(=O)[C@H](Cc1c[nH]c2ccccc12)NC(=O)[C@H](CCC(=O)O)NC(=O)[C@@H](NC(=O)[C@H](Cc1ccccc1)NC(=O)[C@H](CCC(=O)O)NC(=O)[C@H](CCCCN)NC(=O)[C@H](C)NC(=O)[C@H](C)NC(=O)[C@H](CCC(=O)O)NC(=O)[C@H](CCC(=O)O)NC(=O)[C@H](CCC(=O)O)NC(=O)[C@H](CC(C)C)NC(=O)[C@H](Cc1ccc(O)cc1)NC(=O)[C@H](CCC(=O)O)NC(=O)[C@@H](NC(=O)[C@@H](NC(=O)[C@H](CC(=O)O)NC(=O)[C@H](CC(N)=O)NC(=O)[C@@H](NC(=O)[C@H](Cc1ccc(O)cc1)NC(=O)[C@@H](NC(=O)CNC(=O)[C@H](CCC(=O)O)NC(=O)CNC(=O)[C@@H](N)Cc1cnc[nH]1)[C@@H](C)O)[C@@H](C)O)C(C)C)[C@@H](C)O)[C@@H](C)CC)C(=O)N[C@@H](CCCCN)C(=O)NCC(=O)N[C@@H](CCCCNC(=O)CC[C@H](NC(=O)CCCCCNC(=O)CC/C(C)=C/Cc1c(O)c2c(c(C)c1OC)COC2=O)C(=O)O)C(=O)O (H-HGEGTYTNDVTEYLEEEAAKEFIEWLIKGK([γGlu-Ahx-Mycophenolyl])-OH) | 0.0168 µM
H-HGEGTYTNDVTEYLEEEAAKEFIEWLIKGK-OH | 0.0054 µM
